ChEMBL document CHEMBL5107948, “Activity-based protein profiling reveals deubiquitinase and aldehyde dehydrogenase targets of a cyanopyrrolidine probe” (RSC Med Chem, 2021)
Active and inactive are the calls of the source. The calls are words filed in the database; no cut-off is given here.

Legend:
[1] = target: T1, Ubiquitin carboxyl-terminal hydrolase BAP1 (Homo sapiens) (UniProt Q92560); assay: Inhibition of BAP1 in human HEK293 cells using HA-Ub-VME as substrate at 0.1 to 10 uM incubated for 1 hr by immunoblotting analysis; type: cell-based; conditions: dose 0.1-10 µM
T1 sequence (whole entry): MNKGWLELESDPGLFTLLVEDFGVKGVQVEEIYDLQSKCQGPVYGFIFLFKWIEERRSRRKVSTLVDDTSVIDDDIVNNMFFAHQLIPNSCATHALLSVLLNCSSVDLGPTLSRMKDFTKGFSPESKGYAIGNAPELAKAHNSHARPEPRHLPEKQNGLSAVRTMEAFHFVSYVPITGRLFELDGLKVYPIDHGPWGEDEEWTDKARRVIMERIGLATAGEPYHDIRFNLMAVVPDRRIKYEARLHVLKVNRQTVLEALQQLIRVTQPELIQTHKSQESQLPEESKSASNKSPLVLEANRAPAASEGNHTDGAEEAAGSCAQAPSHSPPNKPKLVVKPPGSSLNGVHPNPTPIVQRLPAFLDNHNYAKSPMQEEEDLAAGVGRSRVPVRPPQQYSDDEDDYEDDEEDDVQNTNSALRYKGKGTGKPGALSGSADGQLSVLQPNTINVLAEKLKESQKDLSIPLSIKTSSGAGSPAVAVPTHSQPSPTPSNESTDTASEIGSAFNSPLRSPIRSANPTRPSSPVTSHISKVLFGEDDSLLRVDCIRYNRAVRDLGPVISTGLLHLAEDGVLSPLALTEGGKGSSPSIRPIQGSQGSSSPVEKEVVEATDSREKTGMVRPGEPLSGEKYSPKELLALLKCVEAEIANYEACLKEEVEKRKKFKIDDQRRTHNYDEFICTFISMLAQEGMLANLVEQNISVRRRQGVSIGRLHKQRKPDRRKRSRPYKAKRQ
Method in brief: (§1)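 Near-confluent HEK293 cells treated with compound in medium for 1 h at 37 °C, lysed in Tris/NP-40/CHAPS buffer with benzonase. Lysate (20 µg) reacted with HA-Ahx-Ahx-Ub-VME (0.5 µg) 15 min at room temperature, boiled 5 min at 95 °C in SDS loading buffer with BME, SDS-PAGE and immunoblot.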

[2] = target: T2, Ubiquitin carboxyl-terminal hydrolase isozyme L3 (Homo sapiens, UniProt P15374); assay: Inhibition of GST-tagged recombinant UCHL3 (unknown origin) using Ub-Lys-TAMRA as substrate incubated for 30 mins by fluorescence polarization assay
T2 sequence (P15374 whole entry): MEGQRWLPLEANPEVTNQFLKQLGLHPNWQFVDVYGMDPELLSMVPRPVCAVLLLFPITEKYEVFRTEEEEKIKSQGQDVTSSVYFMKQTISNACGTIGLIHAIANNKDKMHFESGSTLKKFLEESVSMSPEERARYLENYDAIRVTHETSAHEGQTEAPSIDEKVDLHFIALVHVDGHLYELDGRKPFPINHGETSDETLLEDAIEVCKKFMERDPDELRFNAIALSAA
Method in brief: (§2)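 Recombinant DUB (UCHL1 or UCHL3 at 5 nM) preincubated 30 min RT with 8-point compound dilutions in Tris pH 7.5/NaCl or Tris pH 7.5 buffer with Tween-20, BSA and 5 mM BME. Ub-Lys-TAMRA (50 nM) added; fluorescence polarization (Ex 540/Em 590 nm) read at once and after 2 h RT. Triplicate; four-parameter IC50.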

[3] = Cytotoxicity against human HEK293 cells assessed as reduction in cell growth incubated for 72 hrs by live-cell time-lapse imaging; type: toxicity, cell-based
Method in brief: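 HEK293 cells, 1,000 per well, seeded 24 h before exposure to 7 serial dilutions, in triplicate. Confluence imaged every 2 h for 72 h by IncuCyte live-cell time-lapse imaging. EC50 from four-parameter dose-response fit; mean ± SD of 12 technical replicates.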

[4] = target: T3, Ubiquitin carboxyl-terminal hydrolase isozyme L5 (Homo sapiens) (UniProt Q9Y5K5); assay: Inhibition of UCHL5 in human HEK293 cells using HA-Ub-VME as substrate at 0.1 to 10 uM incubated for 1 hr by immunoblotting analysis; type: cell-based; conditions: dose 0.1-10 µM; method in brief: as §1
T3 sequence (whole entry): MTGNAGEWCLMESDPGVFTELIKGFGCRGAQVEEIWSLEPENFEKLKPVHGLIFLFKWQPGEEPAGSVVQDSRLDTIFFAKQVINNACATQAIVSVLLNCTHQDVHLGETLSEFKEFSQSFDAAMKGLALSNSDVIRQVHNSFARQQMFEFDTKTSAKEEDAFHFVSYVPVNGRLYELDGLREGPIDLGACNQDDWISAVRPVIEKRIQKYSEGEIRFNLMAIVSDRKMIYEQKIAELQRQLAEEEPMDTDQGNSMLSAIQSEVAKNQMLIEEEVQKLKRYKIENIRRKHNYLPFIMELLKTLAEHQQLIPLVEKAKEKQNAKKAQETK

[5] = target: Ubiquitin carboxyl-terminal hydrolase isozyme L1 (Homo sapiens) (UniProt P09936); assay: Inhibition of UCHL1 in human HEK293 cells using HA-Ub-VME as substrate at 0.1 to 10 uM incubated for 1 hr by immunoblotting analysis; type: cell-based; conditions: dose 0.1-10 µM; method in brief: as §1
[6] = target: T4, Ubiquitin carboxyl-terminal hydrolase isozyme L3 (Homo sapiens) (UniProt P15374); assay: Inhibition of UCHL3 in human HEK293 cells using HA-Ub-VME as substrate at 0.1 to 10 uM incubated for 1 hr by immunoblotting analysis; type: cell-based; conditions: dose 0.1-10 µM; method in brief: as §1
T4 sequence (whole entry): T2 sequence (P15374 whole entry)

[7] = target: Ubiquitin carboxyl-terminal hydrolase isozyme L1 (Homo sapiens) (UniProt P09936); assay: Binding affinity to GST-tagged recombinant UCHL1 (unknown origin) assessed as covalent adduct formation at 13 uM incubated for 1 hr by LC-ESI-MS analysis
[8] = target: T5, Ubiquitin carboxyl-terminal hydrolase isozyme L1 (Homo sapiens, UniProt P09936); assay: Inhibition of FLAG-tagged UCHL1 (unknown origin) expressed in CAL-51 cells using HA-Ub-VME as substrate incubated for 30 mins by HTRF assay; type: cell-based
T5 sequence (P09936 whole entry): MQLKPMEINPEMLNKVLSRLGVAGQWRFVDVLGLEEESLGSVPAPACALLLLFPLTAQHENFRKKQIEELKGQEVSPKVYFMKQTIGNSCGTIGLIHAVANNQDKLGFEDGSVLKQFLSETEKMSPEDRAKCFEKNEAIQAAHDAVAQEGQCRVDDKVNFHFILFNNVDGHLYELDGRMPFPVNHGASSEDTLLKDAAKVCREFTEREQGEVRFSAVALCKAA
Method in brief: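 Cal51 cells stably expressing FLAG-UCHL1, plated overnight, exposed to compound 1 h at 37 °C. Washed, lysed 30 min on ice in Tris/NaCl/NP-40/CHAPS/MgCl2/BME buffer. Lysate mixed with HA-Ub-VME (100 nM) 30 min RT; anti-FLAG cryptate and anti-HA-XL added, overnight at 4 °C. HTRF Delta F read; IC50 by four-parameter fit, two biological triplicates.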

[9] = target: Ubiquitin carboxyl-terminal hydrolase isozyme L1 (Homo sapiens) (UniProt P09936); assay: Inhibition of GST-tagged recombinant UCHL1 (unknown origin) using Ub-Lys-TAMRA as substrate at 1 uM incubated for 30 mins by fluorescence polarization assay; method in brief: as §2

For N#CN1CC[C@H](C(=O)Nc2ncc(-c3ccccc3)s2)C1, the inhibition [1] was “Active”, the IC50 [2] was > 10000 nM and the EC50 at 72 h [3] was 730 nM. For the same compound, the inhibition [4] was “Active”, the inhibition [5] was “Active” and the inhibition [6] was “Active”. The Activity [7] was “Active”, the IC50 [8] was 550 nM and the inhibition [9] was “Active”.
With C#Cc1ccc(-c2cnc(NC(=O)[C@H]3CCN(C#N)C3)s2)cc1 the inhibition [1] was “Active”, the IC50 [2] was > 10000 nM and the EC50 at 72 h [3] was 350 nM. The inhibition [4] was “Active”, the inhibition [5] was “Active” and the inhibition [6] was “Active”. For the same compound, the Activity [7] was “Active”, the IC50 [8] was 830 nM and the inhibition [9] was “Active”.
